Results from ChEMBL document CHEMBL1151806, “Indolizidine, antiinfective and antiparasitic compounds from Prosopis glandulosa var. glandulosa” (J Nat Prod, 2009).
Converted amounts (≈) assume the structure as drawn. The source made the active and inactive calls. No cut-off for these calls is given here.

Tests used:
Staphylococcus aureus [1] = test: Antimicrobial activity against methicillin-resistant Staphylococcus aureus ATCC 43300 by NCCLS method; format: functional, organism-based
Outline: (§1)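 Samples serially diluted in 20% DMSO/saline, tested in duplicate. Inocula set by OD630: C. albicans RPMI pH 4.5, 1·10^4 CFU/mL; C. neoformans Sabouraud dextrose, 1·10^5; MRSA cation-adjusted Mueller-Hinton pH 7.3, 5·10^5; M. intracellulare 7H9/OADC + 5% Alamar Blue pH 7.3, 2·10^6; A. fumigatus RPMI pH 7.3 + 5% Alamar Blue, 3·10^4.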

Cryptococcus neoformans [2] = test: Antimicrobial activity against Cryptococcus neoformans ATCC 90113 by NCCLS method; format: functional, organism-based; outline: as §1
Vero [3] = test: Cytotoxicity against african green monkey Vero cells at 4760 ng/mL; format: cell-based, Chlorocebus sabaeus
Plasmodium falciparum [4] = test: Antimalarial activity after 72 hrs against chloroquine-resistant Plasmodium falciparum W2 by pLDH activity; format: functional, organism-based; conditions: W2, 72 h
Outline: (§2)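 P. falciparum-infected red cells (2% parasitemia, 2% hematocrit) in RPMI-1640 with 10% human serum and 60 μg/mL amikacin, exposed to serial sample concentrations. Gassed with 90% N2/5% O2/5% CO2, incubated 37 °C for 72 h. Parasite LDH activity read colorimetrically with Malstat reagent.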

[5] = Selectivity index, IC50 for african green monkey (Cercopithecus aethiops) Vero cells to IC50 for […]; format: functional
Outline: (§3)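 Selectivity index = IC50 against VERO cells divided by IC50 against P. falciparum (D6 or W2, respectively), each from the corresponding in-house assay.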

[6] = tested on: Mycobacterium intracellulare; test: Antimicrobial activity against Mycobacterium intracellular ATCC 23068 by alamar blue assay; format: functional, organism-based
Outline: as §1, with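 “3·10^4. Read at 630 nm or 544ex/590em before and after incubation.” for “3·10^4.”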

[7] = Selectivity index, IC50 for african green monkey (Cercopithecus aethiops) Vero cells to IC50 for chloroquine-sensitive Plasmodium falciparum D6; format: functional; outline: as §3
Leishmania donovani = test: Antileishmanial activity against Leishmania donovani promastigotes after 48 hrs by alamar blue assay; format: functional, organism-based
Plasmodium falciparum [8] = test: Antimalarial activity after 72 hrs against […] Plasmodium falciparum D6 by pLDH activity; format: functional, organism-based; conditions: D6, 72 h; outline: as §2
Aspergillus fumigatus [9] = test: Antimicrobial activity against Aspergillus fumigatus ATCC 90906 by alamar blue assay; format: functional, organism-based; outline: as §1
Candida albicans [10] = test: Antimicrobial activity against Candida albicans ATCC 90028 by NCCLS method; format: functional, organism-based; outline: as §1
[11] = tested on: Mycobacterium intracellulare; test: Antimicrobial activity against Mycobacterium intracellular ATCC 23068 by alamar blue assay in presence of 5% human serum; format: functional, organism-based
Candida albicans [12] = test: Antimicrobial activity against Candida albicans ATCC 90028 by NCCLS method in presence of 5% human serum; format: functional, organism-based
Staphylococcus aureus [13] = test: Antimicrobial activity against methicillin-resistant Staphylococcus aureus ATCC 43300 by NCCLS method in presence of 5% human serum; format: functional, organism-based
Cryptococcus neoformans [14] = test: Antimicrobial activity against Cryptococcus neoformans ATCC 90113 by NCCLS method in presence of 5% human serum; format: functional, organism-based
Aspergillus fumigatus [15] = test: Antimicrobial activity against Aspergillus fumigatus ATCC 90906 by alamar blue assay in presence of 5% human serum; format: functional, organism-based
LLC-PK1 = test: Cytotoxicity against pig LLC-PK1 cells after 48 hrs by neutral red assay; format: cell-based, Sus scrofa; conditions: Sus scrofa, LLC-PK1, 48 h; read-out: IC50
Outline: (§4)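 Cells seeded at 25,000/well, incubated 24 h, then exposed to samples for 48 h. Viable cells measured by Neutral Red uptake. IC50 from logarithmic plots of growth inhibition vs concentration. Doxorubicin positive control, DMSO vehicle control.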

Vero [16] = test: Cytotoxicity against african green monkey Vero cells after 48 hrs by neutral red assay; format: cell-based, Chlorocebus sabaeus; conditions: Chlorocebus sabaeus, Vero, 48 h; read-out: IC50; outline: as §4
SK-MEL = test: Cytotoxicity against human SK-MEL cells after 48 hrs by neutral red assay; format: functional, cell-based; outline: as §4
SK-OV-3 = test: Cytotoxicity against human SKOV3 cells after 48 hrs by neutral red assay; format: functional, cell-based; conditions: SK-OV-3, 48 h; outline: as §4
BT-549 = test: Cytotoxicity against human BT549 cells after 48 hrs by neutral red assay; format: functional, cell-based; conditions: BT-549, 48 h; outline: as §4
KB = test: Cytotoxicity against human KB cells after 48 hrs by neutral red assay; format: functional, cell-based; outline: as §4
[17] = Candida albicans, ATCC 90028, read-out: IC50

Molecule C[C@H]1N[C@@H](CCCCCCCCCCC2=C[C@@H](CCCCCCCCCC[C@@H]3CC[C@H](O)[C@@H](C)N3)[C@@H]3CCCN3C2)CC[C@H]1O.Cl.Cl has an IC50 (Staphylococcus aureus [1]) of 3 µg/mL, an IC50 (Cryptococcus neoformans [2]) of 0.85 µg/mL and an MFC (Cryptococcus neoformans [2]) of 2.5 µg/mL. The MIC (Cryptococcus neoformans [2]) was 1.25 µg/mL, the IC50 (Vero [3]) was “Non-toxic” and the IC50 (Plasmodium falciparum [4]) was 0.29 µg/mL. For the same molecule, the “Ratio IC50” value [5] was >16.4, the IC50 [6] was 10 µg/mL and the “Ratio IC50” value [7] was >12.5. For the same molecule, the IC50 (Leishmania donovani) was 0.7 µg/mL, the IC90 (Leishmania donovani) was 1.2 µg/mL and the IC50 (Plasmodium falciparum [8]) was 0.38 µg/mL. It also gave an IC50 (Aspergillus fumigatus [9]; Aspergillus fumigatus, ATCC 90906, read-out: IC50) of 6.5 µg/mL and an IC50 (Candida albicans [10]; [17]) of 7.5 µg/mL.

With C[C@@H]1N[C@H](CCCCCCCCCCC2=C[C@@H](CCCCCCCCCC[C@@H]3CC[C@@H](O)[C@H](C)N3)[C@@H]3CCCN3C2)CC[C@H]1O.Cl.Cl the IC50 (Staphylococcus aureus [1]) was 3 µg/mL, the IC50 (Cryptococcus neoformans [2]) was 2 µg/mL and the IC50 (Vero [3]) was “Non-toxic”. For the same molecule, the “Ratio IC50” value [5] was >8.5, the IC50 [6] was 9.5 µg/mL and the MIC [6] was 20 µg/mL. For the same molecule, the “Ratio IC50” value [7] was >7.9, the IC90 (Leishmania donovani) was 7 µg/mL and the IC50 (Plasmodium falciparum [8]) was 0.6 µg/mL. For the same molecule, the IC50 (Aspergillus fumigatus [9]) was “Not Active” and the IC50 (Candida albicans [10]) was “Not Active”.

With C[C@@H]1N[C@H](CCCCCCCCCCC2=C[C@@H](CCCCCCCCCC[C@@H]3CC[C@@H](O)[C@H](C)N3)[C@@H]3CCCN3C2)CC[C@H]1O the Activity [11] was “Active”, the Activity (Candida albicans [12]) was “Active” and the Activity (Staphylococcus aureus [13]) was “Active”. For the same molecule, the MBC [6] was “inactive”, the Activity (Cryptococcus neoformans [14]) was “Active” and the Activity (Aspergillus fumigatus [15]) was “Active”. The MFC (Aspergillus fumigatus [9]) was “inactive”, the MIC (Aspergillus fumigatus [9]) was “inactive” and the MFC (Candida albicans [10]) was “inactive”. For the same molecule, the MIC (Candida albicans [10]) was “inactive”.

In the case of C[C@H]1N[C@@H](CCCCCCCCCCC2=C[C@@H](CCCCCCCCCC[C@@H]3CC[C@H](O)[C@@H](C)N3)[C@@H]3CCCN3C2)CC[C@H]1O, the Activity [11] is reported as “Active”, the Activity (Candida albicans [12]) is reported as “Active” and the Activity (Staphylococcus aureus [13]) is reported as “Active”. The MBC (Staphylococcus aureus [1]) was “inactive”, the MBC [6] was “inactive” and the MIC [6] was “inactive”. For the same molecule, the Activity (Cryptococcus neoformans [14]) was “Active”, the Activity (Aspergillus fumigatus [15]) was “Active” and the MFC (Aspergillus fumigatus [9]) was “inactive”. The MFC (Candida albicans [10]) was “inactive” and the MIC (Candida albicans [10]) was “inactive”.

For C[C@@H]1CC[C@H]2[C@@H](C)C(=O)O[C@@H]3O[C@@]4(C)CC[C@@H]1[C@]32OO4 [ARTEMISININ], the IC50 (Vero [3]) was “Non-toxic”, the IC50 (LLC-PK1) was 0.6 µg/mL (≈ 2.13 µM) and the IC50 (Vero [16]) was > 4.76 µg/mL. The IC50 (Plasmodium falciparum [8]) was 0.016 µg/mL (≈ 0.0567 µM).

In the case of CCN(CC)CCCC(C)Nc1ccnc2cc(Cl)ccc12 (stereo not drawn) [CHLOROQUINE], the IC50 (Vero [3]) is reported as “Non-toxic”.

With O=C(O)c1cn(C2CC2)c2cc(N3CCNCC3)c(F)cc2c1=O [CIPROFLOXACIN] the MBC (Staphylococcus aureus [1]) was “inactive”, the MIC (Staphylococcus aureus [1]) was 0.3 µg/mL (≈ 0.905 µM) and the MBC [6] was “inactive”. It also gave an MIC [6] of 0.63 µg/mL (≈ 1.9 µM).

In the case of COc1cccc2c1C(=O)c1c(O)c3c(c(O)c1C2=O)C[C@@](O)(C(=O)CO)C[C@@H]3O[C@H]1C[C@H](N)[C@H](O)[C@H](C)O1 [DOXORUBICIN], the IC50 (SK-MEL) is reported as < 0.55 µg/mL, the IC50 (SK-OV-3) is reported as < 0.55 µg/mL and the IC50 (LLC-PK1) is reported as < 0.55 µg/mL. The IC50 (BT-549) was < 0.55 µg/mL, the IC50 (Vero [16]) was 3.2 µg/mL (≈ 5.89 µM) and the IC50 (KB) was < 0.55 µg/mL.

N=C(N)c1ccc(OCCCCCOc2ccc(C(=N)N)cc2)cc1 [PENTAMIDINE] showed an IC50 (Leishmania donovani) of 0.5 µg/mL (≈ 1.47 µM) and an IC90 (Leishmania donovani) of 2 µg/mL (≈ 5.87 µM).

In the case of C[C@@H]1N[C@H](CCCCCCCCCCc2cc(CCCCCCCCCC[C@@H]3CC[C@@H](O)[C@H](C)N3)c3[n+](c2)CCC3)CC[C@H]1O.[Cl-] [PROSOPILOSIDINE DIHYDROCHLORIDE], the Activity [11] is reported as “Active”, the Activity (Candida albicans [12]) is reported as “Active” and the Activity (Staphylococcus aureus [13]) is reported as “Active”. It also gave an IC50 (Staphylococcus aureus [1]) of 1.5 µg/mL, an MIC (Staphylococcus aureus [1]) of 2.5 µg/mL and an IC50 (Cryptococcus neoformans [2]) of 1.5 µg/mL. For the same molecule, the MFC (Cryptococcus neoformans [2]) was 2.5 µg/mL, the MIC (Cryptococcus neoformans [2]) was 2.5 µg/mL and the IC50 (Vero [3]) was “Non-toxic”. The “Ratio IC50” value [5] was >17.6, the IC50 [6] was 3.5 µg/mL and the MBC [6] was “inactive”. The MIC [6] was 10 µg/mL, the Activity (Cryptococcus neoformans [14]) was “Active” and the “Ratio IC50” value [7] was >11.1. The IC50 (Leishmania donovani) was 2.8 µg/mL, the IC90 (Leishmania donovani) was 8 µg/mL and the Activity (Aspergillus fumigatus [15]) was “Active”. The IC50 (Plasmodium falciparum [8]) was 0.43 µg/mL, the IC50 (Aspergillus fumigatus [9]) was “Not Active” and the MFC (Aspergillus fumigatus [9]) was “inactive”. For the same molecule, the MIC (Aspergillus fumigatus [9]) was “inactive”, the MFC (Candida albicans [10]) was “inactive” and the MIC (Candida albicans [10]; Candida albicans, ATCC 90028) was 20 µg/mL. It also gave an IC50 (Candida albicans [10]; [17]) of 15 µg/mL.
